STAT3 inh: IL-6 driven STAT3 reporter inhibitors, primary screen, U3A cells, luciferase, luminescence, MLSCN library; IL-6 STAT3-luciferase reporter; host cell line lacks STAT1; inhibition, % at 5.5 µM; actives 0.89% (n = 190,000); AID 862, 2007;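 active means inhibition above the mean inhibition across all screened compounds plus 3 SD, cut at about 44% in these data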;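 further: 0% = DMSO only wells and 100% = 100 µM nifuroxazide control wells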
STAT1 blocker: STAT1 signaling inhibitors, primary screen, cell-based, HTS, luciferase reporter; NIH 3T3 STAT1-luciferase reporter, IFN-gamma, luminescence; inhibition, % at 5.5 µM; actives 0.35% (n = 200,000); AID 920, 2007;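 active means inhibition above a set limit, the mean inhibition across all tested compounds plus 3 SD, cut at about 34% in these data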;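 further: 0% = IFN-gamma with DMSO and 100% = IFN-gamma with 300 µM nifuroxazide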
STAT1 act: STAT1 signaling activators, primary screen, cell-based, HTS, luciferase reporter. NIH 3T3 STAT1-luciferase reporter, IFN-gamma, luminescence; 100% = IFN-gamma alone, no compound. activation (% of control), % at 5.5 µM. actives 2.6% (n = 200,000). AID 932, 2007;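 active means activation above the screen-wide mean activation plus 3 SD, cut at about 130% in these data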;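 further: raw ratio to IFN-gamma control signal so 100% means no change and 0% no light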
STAT3 act: IL-6 driven STAT3 reporter potentiators, primary screen, U3A cells, luciferase, luminescence, MLSCN library. actives 0.91% (n = 190,000). IL-6 STAT3-luciferase reporter; 100% = signal with IL-6 EC80 alone. activation (% of control), % at 5.6 µM;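 active means activation above the screen-wide mean of compound activation plus 3 SD, cut at about 130% in these data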;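 further: 0% = background luminescence of wells with medium and substrate only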
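Material: STAT3-luciferase reporter U3A cells. Controls: IL-6-treated wells, 100% activation. Read-out: % activation versus median of IL-6-stimulated wells. Probe or stimulus: IL-6 stimulus at 33 ng/mL final. Timing: compound 1 h, then IL-6 6 h at 37 °C. Signal: reporter luminescence signal.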
NF-kB expr up: activators of NF-kB expression in neurons, primary screen, cell-based, HTS; human neuronal cells, NF-kB reporter expression; active compounds read high; AID 1239, 2008; fold change at 12.5 µM; actives 1.6% (n = 190,000); in the data active means fold change above about 3.3
APP 5'UTR act: activators of APP 5'UTR luciferase reporter, primary screen, SH-SY5Y cells. SH-SY5Y APP 5'UTR luciferase reporter, luminescence; zero percent = DMSO vehicle wells. activation, % at 2 µM. actives 1% (n = 190,000). AID 1276, 2008;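 active means activation above a set limit, based on mean plus 3 SD of controls, cut at about 140% in these data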
* hit, by the source's call; · = no result shown. Rows were chosen to be rich in hits. Some 5.1% of all compounds tested hit in one or more screens of this group.

SMILES	STAT3 inh	STAT1 blocker	STAT1 act	STAT3 act	NF-kB expr up	APP 5'UTR act
CCOC(=O)c1cc(C(C)=O)c(=O)[nH]c1C	4	-5	104	99	1.1	222*
Cc1cc(C)nc(NS(=O)(=O)c2ccc(NC(=O)c3cccs3)cc2)n1	-7	3	93	107	0.99	-9
CCOC(=O)c1sc(-c2ccccc2)nc1C	0	-42	135*	104	1.4	41
COc1ccc(/C(O)=C2\C(=O)C(=O)N(CCN(C)C)C2c2cccc(OC)c2OC)cc1Cl (centres undefined)	-11	8	93	110	1.6	-6
O=C(NCCCn1ccnc1)C(=O)NCC1OCCCN1S(=O)(=O)c1ccc(F)cc1 (centres undefined)	6	1	97	104	1	9
COc1c(OC(C)=O)ccc(/C=C/c2ccc3ccccc3n2)c1[N+](=O)[O-]	0	1	99	105	1.1	136*
CC1(C)CC(=O)C2=C(C1)N(c1ccc(F)cc1)C(=O)C2(NC(=O)c1ccccc1)C(F)(F)F (centres undefined)	-2	-2	104	99	1.1	3
COc1ccc(CNc2oc(-c3ccccc3)nc2C#N)cc1	2	-2	102	99	0.95	-6
Cc1nn(C(=O)/C(C#N)=C/N(C)C)c(C)c1C	6	-3	101	97	1.1	-2
CCc1nc(N[C@@H](Cc2c[nH]c3ccccc23)C(=O)O)c2oc3ccccc3c2n1	-14	10	91	118	1	7
N/C(=N\OC(=O)Cc1ccc(Cl)cc1)c1ccncc1	11	2	97	95	1.2	-3
c1ccc(CNc2nc(-c3cccnc3)cs2)cc1	17	-14	112	87	2.1	8
Cn1c(=NC(=O)COc2ccccc2)sc2ccccc21	-2	-51	148*	106	3.6*	58
O=C(Nc1cccnc1Cl)c1cc(-c2ccco2)on1	-1	-29	127	107	2.8	22
C/C(=N\NC(=O)C1CC1)c1cccs1	-6	1	99	109	1.8	-7
Cc1cc(C)c2nc(-n3nc(C)cc3N)cc(C)c2c1	-26	-45	143*	120	1.8	91
COc1ccc(-c2cc(-c3ccccc3)n[nH]2)c(O)c1	20	-1	99	89	7.9*	190*
Cn1c(Cl)c(C(=O)Nc2ccc(Cl)cc2)c2ccccc21	-50	-8	107	155*	1.3	20
c1ccc(-c2noc(-c3ccco3)n2)nc1	28	-39	137*	79	2.1	192*
CC(=O)Nc1ccc(NS(=O)(=O)c2cc([N+](=O)[O-])ccc2C)cc1	4	5	95	98	1	17
COc1cccc(NS(=O)(=O)c2ccc3[nH]cc(C(=O)NCCC(C)C)c(=O)c3c2)c1	14	7	94	93	0.81	·
CCOc1ccc(N2C(=O)CC(SC(=NC)Nc3cccc(F)c3)C2=O)cc1 (centres undefined)	14	5	95	91	1.1	2
CCN=C1S/C(=C\c2ccc(-c3cccc(C(=O)O)c3)o2)C(=O)N1CC	-35	-20	118	131	2.2	185*
Cc1cccc(C2c3[nH]c4ccccc4c3CCN2C(=O)c2cc(C(C)C)nc(N)n2)n1 (centres undefined)	-28	2	98	130	0.89	13
CC1CCN(S(=O)(=O)c2cccc(C(=O)NCc3cccs3)c2)CC1	8	4	96	98	0.78	9
SMILES	STAT3 inh	STAT1 blocker	STAT1 act	STAT3 act	NF-kB expr up	APP 5'UTR act
COCCN1Cc2c(sc(C)c2C)N(C(=O)c2ccccc2)C1	-32	-10	109	138*	2.5	52
O=c1c2c3c(sc2ncn1/N=C/c1ccc([N+](=O)[O-])o1)CCCC3	-3	4	96	111	4*	-19
O=C(/C=C/Nc1ccccc1Br)c1ccccn1	109*	94*	17	10	0.35	-16
O=C(c1cccn(Cc2ccc(Cl)c(Cl)c2)c1=O)N1CCOCC1	5	-3	103	104	1.1	-7
Cc1nn(CC(=O)NCCc2ccc(Cl)cc2)c(C)c1[N+](=O)[O-]	16	14	88	91	1.2	4
O=C(Nc1nc2ccccc2s1)c1cnccn1	36	-18	116	69	4*	55
CC12COC3(C(=O)Nc4ccc5ccccc5c4)CC1CCC32C (centres undefined)	-29	-52	144*	129	1	49
Nc1c(C(=O)Nc2ccccc2F)sc2nc(-c3ccco3)ccc12	21	-23	121	85	0.56	140*
CC1CCN(CCCNC(=O)C2CC(=O)N(C3CCCCCC3)C2)CC1 (centres undefined)	5	5	96	102	1.6	-1
COc1ccc(CNC(=O)C(c2ccncc2)N(C(=O)Cc2cccs2)c2ccccc2)cc1 (centres undefined)	-5	-7	106	104	1	·
Cc1ccc(/C=N/NC(=S)N2CCOCC2)cc1	-13	-35	131*	113	1.6	64
Cc1ccc(-n2c(C)cc(/C=c3/sc4nc5ccccc5n4c3=O)c2C)cc1	63*	43*	61	50	0.38	-27
COc1ccccc1N1CCN(Cc2ccc(O)c3ncccc23)CC1	10	9	91	91	7.2*	-90
COC(=O)C1C(=O)c2c([nH]c(C(=O)OC3CCCC3C)c2C)CC1C (centres undefined)	-24	-40	138*	120	3	157*
O=C(Cc1csc(Nc2nc(=S)[nH]c3ccccc23)n1)N1CCN(c2cccc(C(F)(F)F)c2)CC1	-38	7	92	135*	1.5	-3
CC[n+]1c(/C=C2\C=C(C)CC(C)(C)C2)sc2ccccc21	50*	26	77	60	1.4	-11
Cc1cccc(/C=N\NC(=O)c2csnn2)c1	0	-29	127	100	2	-3
CCc1c(C(=O)NCc2ccc3c(c2)OCO3)[nH]c(C)c1C(C)=O	19	11	90	88	1.2	15
Cc1c(Cl)cccc1NC(=S)NCc1ccc(Cl)cc1	3	-2	102	102	·	6
Cc1cc2cc3c(cc2nc1SCc1ccccn1)OCCO3	-4	7	94	103	1.4	37
C=CCn1c(C)cc(C(=O)CSc2nc3ccccc3c(=O)[nH]2)c1C	28	-37	134*	81	2	34
CCn1c(COc2ccc(C)cc2)nnc1SCc1ccc(C#N)cc1	16	-1	101	90	1	-9
Cc1sc(NC(=O)c2ccc(Br)s2)c(C(N)=O)c1C	-102	-49	146*	185*	5.2*	108
COc1ccc(-c2cc(=O)c3cc(F)ccc3[nH]2)cc1	-9	-3	102	105	1.2	5
Brc1ccc(-c2nc(-c3ccccc3)no2)o1	-12	-53	149*	114	4.1*	143*

From PubChem BioAssay
